Screening results deposited in PubChem BioAssay by Sanford-Burnham Center for Chemical Genomics.
TIM10 inh – TIM10 yeast growth inhibition | S. cerevisiae TIM10 strain growth, BacTiter-Glo luminescence, 24 h | inhibition, % at 10 µM | actives 1.4% (n = 330,000);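 active = inhibition of 40% or more at the single tested concentration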;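 also: wild-type TIM10 isogenic control strain grown at permissive 25 °C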
tim23-1 inh – growth inhibitors of tim23-1 mutant yeast; S. cerevisiae tim23-1 growth, BacTiter-Glo luminescence, 24 h; inhibition, % at 20 µM; actives 1.3% (n = 330,000); AID 463212;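 active = growth inhibition of the mutant yeast at or above 50%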;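 also: temperature-sensitive mutant grown at 25 °C; plate controls were DMSO-treated mutant yeast for no effect and medium wells lacking yeast for full effect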
CHOP UPR activ – apoptotic UPR (CHOP) activation. activation, % at 10 µM. actives 0.34% (n = 330,000). CHO-CHOP luciferase reporter, luminescence; percent of tunicamycin response over DMSO baseline;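 active = at 10 µM dose, activation of 40% or more, normalized to positive control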;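 also: 100% = tunicamycin at 10 µg/mL and 0% = DMSO alone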
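Evaluation: % reporter activation, DMSO baseline versus tunicamycin full activation; System: CHO-CHOP luciferase reporter cell line; Input: 500 cells/well; Incubation: 6 h compound treatment, 37 °C; Measured by: Steady-Glo luciferase luminescence; Dosing: one dose, 10 µM in 0.5% DMSO; Buffer or medium: F12 medium, 10% FBS; Benchmarks: positive tunicamycin 10 µg/mL, negative DMSO alone.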
XBP1 UPR activ – activators of adaptive arm of unfolded protein response (XBP1); CHO-XBP1 luciferase reporter, IRE1-XBP1 UPR activation, luminescence; percent of tunicamycin response, DMSO as zero; activation, % at 20 µM; actives 0.33% (n = 330,000); AID 463104;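 active = versus positive control, 20 µM dose yields 30% or more activation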;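 also: 100% = tunicamycin at 10 µg/mL and 0% = DMSO only wells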
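assay system = CHO-XBP1 luciferase reporter cells | amount = 1000 cells/well | buffer or medium = F12 plus 10% FBS | compound dosing = single point, 20 µM final compound, 1% DMSO | incubation = 16-18 h cell attachment at 37 °C, then 6 h compound exposure | detection = Steady-Glo luminescence read | controls = tunicamycin 10 µg/mL and vehicle-only wells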
tim10-1 inh – tim10-1 yeast growth inhibition; actives 2.2% (n = 330,000); S. cerevisiae tim10-1 ts strain growth, BacTiter-Glo, 24 h; inhibition, % at 20 µM;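 active = inhibition of at least 40%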;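 also: mutant grown at 25 °C; 0% = DMSO wells with yeast and 100% = wells holding no yeast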
tim10-1 confirm – tim10-1 yeast growth inhibition, confirmed. S. cerevisiae tim10-1 ts strain growth, BacTiter-Glo, 24 h. actives 56% (n = 7,400). shares compounds with tim10-1 inh. AID 463213. inhibition, % at 20 µM;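 active = inhibition of yeast growth at or above a set limit in either of two repeat tests at 20 µM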;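 also: tim10-1 mutant grown at permissive 25 °C to find synthetic lethal compounds; 0% = DMSO yeast wells and 100% = medium wells without yeast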
* = called active by the depositor; x = no result given. Shown are actives, neighbours in structure and some others; about 3.9% of the full set was active somewhere.

SMILES	TIM10 inh	tim23-1 inh	CHOP UPR activ	XBP1 UPR activ	tim10-1 inh	tim10-1 confirm
COc1ccc(-c2csc(CCn3nc(C)cc3C)n2)cc1	25	27	5	0	41*	35*
CCOc1ccc(NC(=O)CN(C)C(=O)c2cc3c(s2)CCCCC3)cc1OCC	-2	10	1	-1	5	x
COc1ccc(Cl)cc1NC(=O)CN(C)CC(=O)Nc1c(C)n(C)n(-c2ccccc2)c1=O	10	2	0	-1	0	x
N#CCSc1ccccc1NC(=O)COC(=O)CCNC(=O)c1ccc([N+](=O)[O-])cc1	2	4	-1	-1	-10	x
CC1Cc2ccccc2N1C(=O)CN1CCN(S(=O)(=O)c2cccs2)CC1 (stereo not drawn)	11	36	-3	0	48*	21
OCC1(Cc2ccccc2)CCN(Cc2cnc(-c3ccc(Cl)cc3)nc2)CC1	35	20	1	0	47*	19
Cc1ccccc1NC(=O)c1ccc([N+](=O)[O-])o1	37	39	2	0	51*	42*
O=C(COC(=O)c1cc(=O)[nH]c2ccccc12)NCc1ccc(Cl)cc1	0	11	0	-2	7	x
COc1ccc(OC)c(NC(=S)NCCSc2ccc(C)cc2)c1	33	42	-1	-2	44*	14
COc1ccccc1NC(=O)C(C)Sc1nnc2ccccn12 (stereo not drawn)	3	15	1	2	13	x
COc1cccc(-c2cc(C(=O)N/N=C/c3ccco3)c3ccccc3n2)c1	0	28	4	0	14	x
O=C(Cc1ccccc1F)c1ccc(O)cc1O	22	50	0	-1	43*	31*
COc1cc2c(cc1OC)CN(c1ccc([N+](=O)[O-])cc1Cl)CC2	30	37	3	-1	41*	50*
CC(OC(=O)c1ccc([N+](=O)[O-])o1)C(=O)Nc1nc(-c2ccc(F)c(F)c2)cs1 (stereo not drawn)	40	-11	7	9	-8	x
Cc1cc(C)nc(SCC(=O)N/N=C/c2ccc3c(c2)OCO3)n1	-5	7	9	1	-5	x
O=C(N1CCCCCC1)n1c(Cc2ccccc2)nc2ccccc21	36	23	0	-2	41*	42*
CCOc1ccccc1C=Nc1ccccc1C(=O)Nc1ccccc1	36	36	1	2	46*	29
COc1ccc2[nH]c3c(N4CCN(Cc5ccc6c(c5)OCO6)CC4)ncnc3c2c1	27	35	-2	0	20	x
Cc1ccc2c(c1)nc(-n1nc(C)cc1C)c1nnnn12	-6	30	2	1	32	x
Cc1ccc2c(c1)Oc1ccc([N+](=O)[O-])cc1C(=O)N2	8	3	-1	0	13	x
CC1=CC(=O)C=C(C)C1=NOC(=O)/C=C\c1ccccc1	37	32	36	1	46*	32*
Cc1ccccc1-c1nc(CS(=O)(=O)CC(=O)NC2CCCCC2C)c(C)o1 (stereo not drawn)	14	15	1	-4	41*	-2
CCN1C(=O)C2(C(C#N)=C(N)Oc3c2c(C)nn3-c2ccccc2)c2ccccc21 (stereo not drawn)	33	39	-1	-2	64*	62*
COC(=O)C1=C(C)N=c2s/c(=C3\C(=O)Nc4ccccc43)c(=O)n2C1c1ccccc1 (stereo not drawn)	18	39	1	10	40*	8
Cc1ccc(S(=O)(=O)/C=C/c2ccccc2)cc1	18	48	3	0	48*	26
SMILES	TIM10 inh	tim23-1 inh	CHOP UPR activ	XBP1 UPR activ	tim10-1 inh	tim10-1 confirm
COc1cc(/C=C(\C#N)C(=O)N2CCCCC2)ccc1O	18	34	2	2	33	x
COc1cc(/C=N/NC(=O)c2ccc([N+](=O)[O-])cc2Cl)cc(Br)c1O	-3	2	0	-1	-3	x
Cc1ccc(-c2cc(C(=O)NN=C3CCCC3)c3ccccc3n2)cc1	22	42	1	-1	44*	25
Cc1ccccc1N/N=C/c1c(C)nc2ccccn12	17	31	0	1	45*	24
N/C(=N\OC(=O)Cc1ccc(-c2ccccc2)cc1)c1cccnc1	19	19	-1	-1	47*	39*
Cc1cc(C)c2c(=O)[nH]c(SCc3ccccc3)nc2n1	13	33	-2	0	30	x
S=C(Nc1ccccc1)N1N=CCC1c1ccccc1 (stereo not drawn)	12	22	2	4	46*	25
CC(=O)Nc1cccc(-c2nnc(-c3ccccc3)o2)c1	20	3	3	1	0	x
CCCCc1ccc(NC(=S)N2CCN(C(=O)c3ccco3)CC2)cc1	25	36	-1	-3	43*	24
COc1ccc2c(c1)[C@H]1[C@H](CO2)[C@H](c2ccccc2)[C@]2(C)C(=O)N(Cc3ccc(C)cc3)CC(=O)N12	15	16	1	5	24	x
CON(C)c1nc(OCCNC(=O)OCc2ccc(Cl)cc2C)nc(N(C)C)n1	31	20	1	-3	27	x
CCc1ccccc1N(C)S(=O)(=O)c1ccc(-c2cc(C)no2)s1	-24	23	-1	-6	21	x
CNC(=O)N(c1ccccc1)c1ccccc1	-11	1	0	-2	13	x
COc1ccccc1NC(=O)C(C)OC(=O)/C=C/c1ccc2ccccc2n1 (stereo not drawn)	14	46	5	9	52*	30*
O=C(Nc1ccc(Cl)c(Cl)c1)Oc1ccc(NC(=O)c2ccco2)cc1	19	29	-1	1	44*	26
c1ccc(-c2nnc3ccc(N4CCCC4)nn23)cc1	4	28	0	4	17	x
CCCCCCn1nc(C(=O)N(CCOC)c2c(N)n(CCCC)c(=O)[nH]c2=O)c2ccccc2c1=O	7	12	-1	-2	16	x
CC1=NN(C(=O)c2ccc(Cn3nc(C)c(Br)c3C)cc2)C(O)(C(F)(F)F)C1 (stereo not drawn)	27	33	-1	-2	41*	22
O=C(c1cc2c(s1)-c1ccccc1OC2)N1CCc2ccccc2C1	14	38	1	0	24	x
CC(C)(C)c1cc(=O)[nH]c(SCc2ccccc2)n1	17	32	-2	0	41*	24
CCCCCC[N+](C)(C)CC/C=C1/c2ccccc2Sc2ccc(Cl)cc21	17	24	2	2	14	x
CCc1nnc(NC(=O)c2cc(-c3ccncc3)nc3ccccc23)s1	4	17	-1	1	7	x
CC(=O)c1ccc(NC(=O)CSc2nnc(C3CC3)n2C2CC2)cc1	-12	9	0	3	-10	x
